From ChEMBL document CHEMBL4052830, “Dual Nicotinic Acetylcholine Receptor α4β2 Antagonists/α7 Agonists: Synthesis, Docking Studies, and Pharmacological Evaluation of Tetrahydroisoquinolines and Tetrahydroisoquinolinium Salts” (J Med Chem, 2018)
Activity calls are given as the source filed them. The rule behind the calls is not given here.

Key:
[1] = biological target: T1, Neuronal acetylcholine receptor; alpha3/beta4 (Rattus norvegicus, UniProt P04757+P12392); test: Displacement of [3H]epibatidine from rat alpha3beta4 nAChR expressed in HEK293 cell membranes after 4 hrs by scintillation counting method
Summary of the method: (§1)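 Membranes from HEK293 lines stably expressing α3β4, α4β4 or α4β2 nAChR, [3H]epibatidine competition binding. Ki came from concentration-inhibition curves. Means of 3–5 experiments in duplicate.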

Mus musculus [2] = test: Anti-depressant like activity in sc dosed mouse assessed as increase in swimming activity administered 15 mins prior to testing by forced swim test; assay type: functional, organism-based
Summary of the method: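 Mouse forced swim test, n = 9–10 per group, doses 1, 3 and 10 mg/kg. Each mouse was placed in a 16 cm diameter beaker with 20 cm of water at 23.5–24.5 °C for 6 min. Camera-tracked total swim distance was scored after the first minute. Analysed by one-way ANCOVA with planned pairwise comparisons.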

[3] = biological target: Neuronal acetylcholine receptor; alpha4/beta4 (Rattus norvegicus, UniProt P09483+P12392); test: Displacement of [3H]epibatidine from rat alpha4beta4 nAChR expressed in HEK293 cell membranes after 4 hrs by scintillation counting method; summary of the method: as §1
[4] = biological target: Nicotinic acetylcholine receptor alpha-4/beta-2 (Mus musculus, UniProt Q8R493+Q9ERK7); test: Antagonist activity at mouse alpha4beta2 nAChR expressed in HEK293 cells assessed as inhibition of (S)-nicotine-induced […] response measured up to 90 secs by FMP assay; assay type: cell-based
Summary of the method: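 Mouse α4β2 nAChR in stably expressing HEK293T cells, FLIPR Membrane Potential Blue assay. IC50 came from concentration-inhibition curves. Means of 3–5 experiments in duplicate.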

[5] = biological target: T1, Neuronal acetylcholine receptor; alpha3/beta4; test: Antagonist activity at rat alpha3beta4 nAChR expressed in HEK293 cells assessed as inhibition of (S)-nicotine-induced […] response measured up to 90 secs by FMP assay; assay type: cell-based
Summary of the method: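 Rat α3β4 nAChR in stably expressing HEK293 cells, FLIPR Membrane Potential Blue assay. Antagonist mode against (S)-nicotine at EC70–EC90. IC50 derived from concentration-inhibition curves. Means of 3–5 experiments in duplicate.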

[6] = biological target: T2, Neuronal acetylcholine receptor subunit alpha-7 (Homo sapiens, UniProt P36544); test: Agonist activity at human alpha7 nAChR expressed in HEK293 cells co-expressing Ric-3/NACHO assessed as induction of calcium mobilization at 10 uM measured up to 90 secs in presence of PNU-120596 by FLIPR assay; assay type: cell-based
[7] = biological target: Neuronal acetylcholine receptor; alpha4/beta2 (Rattus norvegicus, UniProt P09483+P12390); test: Displacement of [3H]epibatidine from rat alpha4beta2 nAChR expressed in HEK293 cell membranes after 4 hrs by scintillation counting method; summary of the method: as §1
[8] = biological target: T2, Neuronal acetylcholine receptor subunit alpha-7; test: Agonist activity at human alpha7 nAChR expressed in HEK293 cells co-expressing Ric-3/NACHO assessed as induction of calcium mobilization at >= 10 uM measured up to 90 secs in presence of PNU-120596 by FLIPR assay; assay type: cell-based
[9] = biological target: T2, Neuronal acetylcholine receptor subunit alpha-7; test: Agonist activity at human alpha7 nAChR expressed in HEK293 cells co-expressing Ric-3/NACHO assessed as induction of calcium mobilization at 1 to 3 uM measured up to 90 secs in presence of PNU-120596 by FLIPR assay; assay type: cell-based
[10] = biological target: T2, Neuronal acetylcholine receptor subunit alpha-7; test: Agonist activity at human alpha7 nAChR expressed in HEK293 cells co-expressing Ric-3/NACHO assessed as induction of calcium mobilization at 0.3 to 3 uM measured up to 90 secs in presence of PNU-120596 by FLIPR assay; assay type: cell-based
[11] = biological target: Neuronal acetylcholine receptor; alpha4/beta2 (Homo sapiens, UniProt P17787+P43681); test: Displacement of [3H]cytisine from human alpha4beta2 nAChR expressed in human SH-EP1 cell membranes after 75 mins by liquid scintillation spectrometry
[12] = biological target: Neuronal acetylcholine receptor; alpha3/beta4 (Rattus norvegicus) (UniProt P04757+P12392); test: Potency index, ratio of DHbetaE Ki to test compound Ki for rat alpha3beta4 nAChR; assay type: protein-complex assay
[13] = biological target: Neuronal acetylcholine receptor; alpha4/beta2 (Rattus norvegicus) (UniProt P09483+P12390); test: Potency index, ratio of DHbetaE Ki to test compound Ki for rat alpha4beta2 nAChR; assay type: protein-complex assay
[14] = Selectivity ratio of IC50 for rat alpha3beta4 nAChR to IC50 for mouse alpha4beta2 nAChR
[15] = biological target: Neuronal acetylcholine receptor; alpha4/beta4 (Rattus norvegicus) (UniProt P09483+P12392); test: Potency index, ratio of DHbetaE Ki to test compound Ki for rat alpha4beta4 nAChR; assay type: protein-complex assay
Mus musculus [16] = test: Anti-depressant like activity in mouse assessed as increase in swimming activity at 10 mg/kg, sc administered 15 mins prior to testing by forced swim test; assay type: functional, organism-based
Summary of the method: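 Mice (n = 9–10) placed singly in a 16 cm beaker filled with water to 20 cm at 23.5–24.5 °C. Total swim distance over the 6 min test was recorded by overhead camera. Analysed by one-way ANCOVA, then planned pairwise comparisons of predicted means.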

[17] = biological target: T2, Neuronal acetylcholine receptor subunit alpha-7; test: Agonist activity at human alpha7 nAChR expressed in HEK293 cells co-expressing Ric-3/NACHO assessed as induction of calcium mobilization measured up to 90 secs in presence of PNU-120596 by FLIPR assay; assay type: cell-based
Summary of the method: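 Human α7 nAChR stably co-expressed with Ric-3 and NACHO in HEK293 cells, Ca2+/Fluo-4 fluorescence assay. Assay buffer held 3 μM PNU-120596 (α7 PAM) to slow desensitization. Agonist concentration-response curves gave EC50 and Rmax. Means of 3–5 experiments run in duplicate.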

Sequence of Neuronal acetylcholine receptor; alpha4/beta2 (Rattus norvegicus, UniProt P09483+P12390) (P09483 whole entry): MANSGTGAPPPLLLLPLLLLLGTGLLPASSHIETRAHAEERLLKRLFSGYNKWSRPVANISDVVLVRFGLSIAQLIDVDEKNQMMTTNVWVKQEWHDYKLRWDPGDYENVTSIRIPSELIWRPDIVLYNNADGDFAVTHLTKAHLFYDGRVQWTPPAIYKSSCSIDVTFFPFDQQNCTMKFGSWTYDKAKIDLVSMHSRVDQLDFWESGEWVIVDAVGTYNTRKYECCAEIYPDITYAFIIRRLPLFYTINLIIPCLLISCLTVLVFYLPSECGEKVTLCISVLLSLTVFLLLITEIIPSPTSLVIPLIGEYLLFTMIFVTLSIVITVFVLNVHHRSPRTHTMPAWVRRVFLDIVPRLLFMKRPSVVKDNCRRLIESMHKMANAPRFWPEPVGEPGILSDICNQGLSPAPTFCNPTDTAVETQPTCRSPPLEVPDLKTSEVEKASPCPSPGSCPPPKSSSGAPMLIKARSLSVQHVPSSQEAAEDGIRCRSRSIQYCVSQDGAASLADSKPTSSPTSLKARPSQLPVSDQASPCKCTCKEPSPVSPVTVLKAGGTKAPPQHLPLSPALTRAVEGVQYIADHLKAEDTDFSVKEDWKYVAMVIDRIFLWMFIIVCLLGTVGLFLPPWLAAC
Sequence of Neuronal acetylcholine receptor; alpha4/beta2 (Rattus norvegicus, UniProt P09483+P12390) (P12390 whole entry): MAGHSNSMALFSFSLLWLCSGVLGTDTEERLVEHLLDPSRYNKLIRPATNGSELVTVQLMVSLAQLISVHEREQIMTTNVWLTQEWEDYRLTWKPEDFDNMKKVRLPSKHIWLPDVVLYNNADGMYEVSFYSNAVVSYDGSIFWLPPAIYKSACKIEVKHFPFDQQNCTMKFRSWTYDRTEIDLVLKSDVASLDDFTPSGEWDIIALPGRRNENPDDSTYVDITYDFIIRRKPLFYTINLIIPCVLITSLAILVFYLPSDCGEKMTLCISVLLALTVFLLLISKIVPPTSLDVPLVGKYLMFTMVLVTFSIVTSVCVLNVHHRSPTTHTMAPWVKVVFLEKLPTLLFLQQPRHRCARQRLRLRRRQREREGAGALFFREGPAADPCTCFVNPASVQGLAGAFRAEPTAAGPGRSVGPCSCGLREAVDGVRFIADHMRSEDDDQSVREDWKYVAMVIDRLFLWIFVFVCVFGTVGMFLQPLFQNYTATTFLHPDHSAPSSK
Sequence of Neuronal acetylcholine receptor; alpha4/beta4 (P09483 whole entry): as the sequence (P09483 whole entry) above
Sequence of Neuronal acetylcholine receptor; alpha4/beta4 (P12392 whole entry): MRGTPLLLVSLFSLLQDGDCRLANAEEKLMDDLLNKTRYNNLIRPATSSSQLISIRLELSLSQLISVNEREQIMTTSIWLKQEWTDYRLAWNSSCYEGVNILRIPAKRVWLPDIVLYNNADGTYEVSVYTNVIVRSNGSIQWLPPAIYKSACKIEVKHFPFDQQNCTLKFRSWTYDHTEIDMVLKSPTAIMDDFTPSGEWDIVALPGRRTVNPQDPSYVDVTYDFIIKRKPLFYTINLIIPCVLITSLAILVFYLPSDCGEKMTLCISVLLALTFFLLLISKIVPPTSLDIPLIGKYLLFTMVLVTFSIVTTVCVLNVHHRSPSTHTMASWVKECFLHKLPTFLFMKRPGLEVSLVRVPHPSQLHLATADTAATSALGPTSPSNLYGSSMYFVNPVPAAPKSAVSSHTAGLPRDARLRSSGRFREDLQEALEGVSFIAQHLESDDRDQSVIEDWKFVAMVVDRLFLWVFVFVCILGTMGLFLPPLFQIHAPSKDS
T2 sequence (P36544 whole entry): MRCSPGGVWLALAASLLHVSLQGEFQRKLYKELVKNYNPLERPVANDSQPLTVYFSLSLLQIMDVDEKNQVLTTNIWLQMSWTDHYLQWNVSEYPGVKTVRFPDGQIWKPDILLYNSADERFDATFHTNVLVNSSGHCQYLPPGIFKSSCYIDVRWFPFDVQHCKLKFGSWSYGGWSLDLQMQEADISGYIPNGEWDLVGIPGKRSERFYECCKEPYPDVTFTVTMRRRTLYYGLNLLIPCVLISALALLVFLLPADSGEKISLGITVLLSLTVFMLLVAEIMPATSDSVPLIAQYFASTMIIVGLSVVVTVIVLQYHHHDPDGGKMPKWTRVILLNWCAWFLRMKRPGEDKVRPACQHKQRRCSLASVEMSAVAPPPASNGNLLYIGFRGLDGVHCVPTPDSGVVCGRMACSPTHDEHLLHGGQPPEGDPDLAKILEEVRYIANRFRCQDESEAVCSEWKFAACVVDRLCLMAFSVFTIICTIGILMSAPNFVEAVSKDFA
Sequence of Nicotinic acetylcholine receptor alpha-4/beta-2 (Q9ERK7 whole entry): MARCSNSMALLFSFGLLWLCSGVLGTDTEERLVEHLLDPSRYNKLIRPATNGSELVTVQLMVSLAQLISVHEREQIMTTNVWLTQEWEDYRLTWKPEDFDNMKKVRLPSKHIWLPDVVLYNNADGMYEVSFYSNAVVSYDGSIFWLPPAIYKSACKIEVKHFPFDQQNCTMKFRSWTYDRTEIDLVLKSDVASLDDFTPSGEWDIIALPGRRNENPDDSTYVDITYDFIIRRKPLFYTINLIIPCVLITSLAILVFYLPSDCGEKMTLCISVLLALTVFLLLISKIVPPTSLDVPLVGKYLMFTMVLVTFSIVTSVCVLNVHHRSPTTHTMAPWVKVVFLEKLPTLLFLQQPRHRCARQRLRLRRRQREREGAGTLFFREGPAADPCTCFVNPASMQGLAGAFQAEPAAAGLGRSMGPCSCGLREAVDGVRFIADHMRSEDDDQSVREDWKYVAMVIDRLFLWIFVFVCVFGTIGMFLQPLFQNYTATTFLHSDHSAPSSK
Sequence of Nicotinic acetylcholine receptor alpha-4/beta-2 (Q8R493 whole entry): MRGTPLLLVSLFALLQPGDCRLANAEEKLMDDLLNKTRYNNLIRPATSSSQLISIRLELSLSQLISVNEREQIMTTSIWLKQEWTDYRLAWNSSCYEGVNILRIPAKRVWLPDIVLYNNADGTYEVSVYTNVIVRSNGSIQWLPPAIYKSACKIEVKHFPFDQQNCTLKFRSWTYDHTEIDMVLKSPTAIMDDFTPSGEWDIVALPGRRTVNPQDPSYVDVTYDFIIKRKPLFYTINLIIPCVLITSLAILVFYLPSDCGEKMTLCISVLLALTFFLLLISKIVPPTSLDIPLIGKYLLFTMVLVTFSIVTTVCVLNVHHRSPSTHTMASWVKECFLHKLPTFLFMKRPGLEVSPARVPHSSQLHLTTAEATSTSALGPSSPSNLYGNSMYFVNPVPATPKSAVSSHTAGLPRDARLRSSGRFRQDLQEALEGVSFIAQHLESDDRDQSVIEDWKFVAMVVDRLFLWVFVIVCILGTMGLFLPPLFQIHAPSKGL
T1 sequence (P04757 whole entry): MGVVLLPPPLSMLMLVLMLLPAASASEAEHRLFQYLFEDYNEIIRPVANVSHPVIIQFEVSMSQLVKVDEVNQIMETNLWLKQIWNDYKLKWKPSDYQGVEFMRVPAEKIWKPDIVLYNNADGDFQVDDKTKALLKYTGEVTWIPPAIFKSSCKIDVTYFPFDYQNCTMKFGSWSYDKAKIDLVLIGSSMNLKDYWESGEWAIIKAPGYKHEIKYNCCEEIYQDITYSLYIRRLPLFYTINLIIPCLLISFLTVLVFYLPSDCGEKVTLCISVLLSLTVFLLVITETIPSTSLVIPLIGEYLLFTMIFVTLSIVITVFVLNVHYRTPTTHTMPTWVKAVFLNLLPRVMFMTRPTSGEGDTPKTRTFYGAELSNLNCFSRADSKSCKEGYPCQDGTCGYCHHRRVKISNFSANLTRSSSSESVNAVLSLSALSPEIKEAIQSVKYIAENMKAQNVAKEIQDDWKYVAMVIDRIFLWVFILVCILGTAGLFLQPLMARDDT
T1 sequence (P12392 whole entry): as the sequence (P12392 whole entry) above
Sequence of Neuronal acetylcholine receptor; alpha4/beta2 (Homo sapiens, UniProt P17787+P43681) (P17787 whole entry): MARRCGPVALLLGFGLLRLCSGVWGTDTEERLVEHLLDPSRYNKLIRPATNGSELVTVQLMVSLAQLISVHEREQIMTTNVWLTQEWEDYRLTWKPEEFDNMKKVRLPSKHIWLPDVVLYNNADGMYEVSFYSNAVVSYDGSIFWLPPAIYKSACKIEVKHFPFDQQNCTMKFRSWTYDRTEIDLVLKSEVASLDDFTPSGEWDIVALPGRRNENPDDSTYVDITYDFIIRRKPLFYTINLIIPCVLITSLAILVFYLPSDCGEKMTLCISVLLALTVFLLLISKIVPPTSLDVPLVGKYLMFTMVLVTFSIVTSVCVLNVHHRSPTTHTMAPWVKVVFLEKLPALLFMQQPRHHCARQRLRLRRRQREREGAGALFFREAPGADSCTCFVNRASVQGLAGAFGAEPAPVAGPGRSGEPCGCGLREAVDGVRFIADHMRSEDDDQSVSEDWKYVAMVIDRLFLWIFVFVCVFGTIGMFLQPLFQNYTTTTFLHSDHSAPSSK
Sequence of Neuronal acetylcholine receptor; alpha4/beta2 (Homo sapiens, UniProt P17787+P43681) (P43681 whole entry): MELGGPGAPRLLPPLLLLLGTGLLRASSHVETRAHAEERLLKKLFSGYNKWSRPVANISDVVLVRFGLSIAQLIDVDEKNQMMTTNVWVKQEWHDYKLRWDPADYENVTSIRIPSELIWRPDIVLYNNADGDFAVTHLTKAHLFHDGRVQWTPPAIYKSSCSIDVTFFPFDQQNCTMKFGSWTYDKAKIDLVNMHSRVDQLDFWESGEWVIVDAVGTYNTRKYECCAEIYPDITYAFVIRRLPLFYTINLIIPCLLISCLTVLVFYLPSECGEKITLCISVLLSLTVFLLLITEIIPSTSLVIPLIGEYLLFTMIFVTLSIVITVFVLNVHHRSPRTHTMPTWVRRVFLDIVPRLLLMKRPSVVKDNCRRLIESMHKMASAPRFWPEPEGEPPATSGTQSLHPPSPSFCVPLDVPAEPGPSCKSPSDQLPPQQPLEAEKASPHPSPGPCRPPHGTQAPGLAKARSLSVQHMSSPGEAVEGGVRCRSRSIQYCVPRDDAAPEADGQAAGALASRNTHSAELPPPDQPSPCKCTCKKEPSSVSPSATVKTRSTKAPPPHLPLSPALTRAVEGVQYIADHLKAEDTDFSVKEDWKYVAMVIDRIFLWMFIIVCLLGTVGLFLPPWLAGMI

Structure (SMILES)	Ki [1] [µM]	Ki [3] [µM]	IC50 [4] [µM]	IC50 [5] [µM]	Ki [7] [µM]	Activity [8]	Activity [9]	Activity [10]	Ratio Ki [12]	Ratio Ki [13]	Ratio IC50 [14]	Ratio Ki [15]	EC50 [17] [µM]	Activity (Mus musculus [2])	Activity [6]	Ki [11] [µM]	Activity (Mus musculus [16])
c1c2c(cc3c1OCO3)[C@H]1CCCN1CC2	100	6.6	1.3	> 100	0.17									Dose-dependent effect	Active		
COc1cc2c(cc1O)CCN1CC=C3C=C[C@H](OC)C[C@]321 [ERYSODINE]																0.05	
C[N+]12CCC[C@@H]1c1cc3c(cc1CC2)OCO3 (stereo partly drawn)	11	2.7	0.22	50	0.045				10	10	230	10	1.6				Active

Now from value to compound, other results behind:

Ki [1] [µM]	Ki [3] [µM]	IC50 [4] [µM]	IC50 [5] [µM]	Ki [7] [µM]	Activity [8]	Activity [9]	Activity [10]	Ratio Ki [12]	Ratio Ki [13]	Ratio IC50 [14]	Ratio Ki [15]	EC50 [17] [µM]	Structure (SMILES)	Activity (Mus musculus [2])	Activity [6]	Ki [11] [µM]	Activity (Mus musculus [16])
30	50	7.2	> 300	0.47	inactive	Dose-dependent effect	Dose-dependent effect						COc1cc2c(cc1OCc1ccccc1)CC[N+](C)(C)C2				
> 100	> 100	> 100	> 100	> 100									COc1ccc(CC2c3cc(OC)c(OC)cc3CC[N+]2(C)C)cc1OC (stereo not drawn)		Active		
